Activity calls are given as the source filed them. No cut-off for these calls is given here.
How the values were obtained:
[1] = Ratio of pIC50 (rat calpain/human calpain 1)
Procedure, shortened: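 pRatio = −log(intracellular calpain IC50 / human calpain 1 IC50). The intracellular IC50 comes from glioma C6 cells, which were exposed to compound for 4 h in total, including 3 h with maitotoxin to induce calpain activation, with Suc-Leu-Tyr-AMC as substrate. The enzymatic IC50 comes from isolated human calpain 1 with the same substrate.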

[2] = molecular target: Cathepsin B (Homo sapiens) (UniProt P07858); experiment: Inhibition of cathepsinB
Caspase-3 (Homo sapiens) = molecular target: T1, Caspase-3 (Homo sapiens) (UniProt P42574); experiment: Inhibition of caspase3
T1 sequence (whole entry): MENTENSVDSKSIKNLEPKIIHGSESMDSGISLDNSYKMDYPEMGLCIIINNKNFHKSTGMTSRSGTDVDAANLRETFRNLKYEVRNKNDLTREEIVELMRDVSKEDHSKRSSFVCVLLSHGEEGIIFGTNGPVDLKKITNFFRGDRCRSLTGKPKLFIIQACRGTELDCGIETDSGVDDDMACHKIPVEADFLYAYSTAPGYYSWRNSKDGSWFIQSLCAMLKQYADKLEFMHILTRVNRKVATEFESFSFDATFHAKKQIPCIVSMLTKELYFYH

[3] = molecular target: Chymotrypsinogen A (Bos taurus) (UniProt P00766); experiment: Inhibition of alpha chymotrypsin
Calpain 1 [4] = molecular target: Calpain 1 (Homo sapiens, UniProt P07384); experiment: (§1) Inhibition of isolated human calpain1; type: protein-complex assay
Procedure, shortened: (§2)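 Isolated human calpain 1 enzyme assay with Suc-Leu-Tyr-AMC as substrate; IC50 determined.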

[5] = Inhibition of maitotoxin induced intracellular calpain in glioma C6 cells; type: functional, cell-based; details: Rattus norvegicus
Procedure, shortened: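 Rat glioma C6 cells were exposed to compound for 4 h, the last 3 h with maitotoxin to activate calpain. Intracellular calpain activity was read as cleavage of the fluorogenic substrate Suc-Leu-Tyr-AMC. IC50 values are means of three experiments.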

[6] = tested on: Radical scavenging activity; experiment: Inhibition of ferrous induced lipid peroxidation in rat brain microsomes; type: functional
Calpain 1 [7] = molecular target: T2, Calpain 1 (Homo sapiens, UniProt P04632+P07384); experiment: as §1; type: protein-complex assay; procedure, shortened: as §2
T2 sequence (P04632 whole entry): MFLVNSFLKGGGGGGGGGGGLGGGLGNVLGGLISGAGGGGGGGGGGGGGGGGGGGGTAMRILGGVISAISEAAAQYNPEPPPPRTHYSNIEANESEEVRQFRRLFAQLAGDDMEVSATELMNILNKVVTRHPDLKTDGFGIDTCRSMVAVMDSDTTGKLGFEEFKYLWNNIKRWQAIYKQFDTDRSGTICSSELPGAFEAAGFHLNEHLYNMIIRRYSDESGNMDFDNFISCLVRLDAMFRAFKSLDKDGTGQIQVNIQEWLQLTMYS
T2 sequence (P07384 whole entry): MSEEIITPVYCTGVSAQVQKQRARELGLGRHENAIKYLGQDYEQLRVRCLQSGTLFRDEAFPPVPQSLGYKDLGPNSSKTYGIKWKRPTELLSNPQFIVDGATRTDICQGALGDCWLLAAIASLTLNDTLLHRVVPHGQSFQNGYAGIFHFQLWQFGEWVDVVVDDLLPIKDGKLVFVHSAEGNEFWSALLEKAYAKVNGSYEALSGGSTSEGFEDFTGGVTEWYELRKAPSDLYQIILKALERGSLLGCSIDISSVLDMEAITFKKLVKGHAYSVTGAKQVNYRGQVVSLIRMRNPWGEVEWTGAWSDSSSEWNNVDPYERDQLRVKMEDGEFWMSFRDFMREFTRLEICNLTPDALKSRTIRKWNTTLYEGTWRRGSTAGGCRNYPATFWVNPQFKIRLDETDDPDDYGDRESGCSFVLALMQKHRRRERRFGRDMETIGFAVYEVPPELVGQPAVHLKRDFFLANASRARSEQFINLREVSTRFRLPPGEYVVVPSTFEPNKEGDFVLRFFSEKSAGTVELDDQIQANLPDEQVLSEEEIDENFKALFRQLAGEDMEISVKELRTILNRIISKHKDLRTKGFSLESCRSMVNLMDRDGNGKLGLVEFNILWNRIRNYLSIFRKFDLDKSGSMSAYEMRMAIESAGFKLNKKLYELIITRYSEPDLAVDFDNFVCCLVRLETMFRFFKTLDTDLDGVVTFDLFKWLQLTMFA

| SMILES | Negative log of IC50 ratio (cellular/enzyme) [1] | Activity [2] | Activity (Caspase-3 (Homo sapiens)) | Activity [3] | IC50 (Calpain 1 [4]) | IC50 [5] | IC50 [6] | IC50 (Calpain 1 [7]) |
| --- | --- | --- | --- | --- | --- | --- | --- | --- |
| CC(C)C[C@H](NC(=O)COc1ccc2c(c1)Nc1ccccc1S2)C(=O)N[C@@H](CC(C)C)C(=O)N[C@H]1CCOC1O (stereo in doubt; 6d-08) [listing 1 of 2 here] | 2.24 | Active | inactive | inactive |  |  |  |  |
| CC(C)C[C@H](NC(=O)c1ccc2c(c1)Nc1ccccc1S2)C(=O)N[C@@H](CC(C)C)C(=O)N[C@H]1CCOC1O (some centres not stated) |  |  |  |  | 85.5 nM | 1800 nM | 1100 nM |  |
| CC(C)C[C@H](NC(=O)COc1ccc2c(c1)Nc1ccccc1S2)C(=O)N[C@@H](CC(C)C)C(=O)N[C@H]1CCOC1O (stereo in doubt; 6d) |  |  |  |  |  |  | 333 nM | 105 nM |
| CC(C)C[C@H](NC(=O)[C@@H](NC(=O)COc1ccc2c(c1)Nc1ccccc1S2)C(C)C)C(=O)N[C@H]1CCOC1O (some centres not stated) | 1.88 | Active | inactive | inactive | 75.9 nM | 1000 nM |  |  |
| CCC[C@H](NC(=O)COc1ccc2c(c1)Nc1ccccc1S2)C(=O)N[C@@H](CC(C)C)C(=O)N[C@H]1CCOC1O (some centres not stated) | 2.4 | Active | inactive | inactive | 151 nM | 600 nM |  |  |
| CC(C)C[C@H](NC(=O)Cc1ccc2c(c1)Nc1ccccc1S2)C(=O)N[C@@H](CC(C)C)C(=O)N[C@H]1CCOC1O (some centres not stated) |  |  |  |  | 55.4 nM | 2500 nM | 966 nM |  |
| CC(C)C[C@H](NC(=O)CCc1ccc2c(c1)Nc1ccccc1S2)C(=O)N[C@@H](CC(C)C)C(=O)N[C@H]1CCOC1O (some centres not stated) |  |  |  |  | 150 nM | 10000 nM | 3300 nM |  |
| Cc1cc(C(C)(C)C)c(O)c(C(C)(C)C)c1 [BUTYLATED HYDROXYTOLUENE] |  |  |  |  |  |  | 3250 nM |  |
| CC(C)C[C@H](NC(=O)C(C)(C)NC(=O)COc1ccc2c(c1)Nc1ccccc1S2)C(=O)N[C@H]1CCOC1O (some centres not stated) | 0.66 | Active | inactive | inactive | 138 nM | 30000 nM |  |  |
| CC(=O)OC1OCC[C@@H]1NC(=O)[C@H](CC(C)C)NC(=O)[C@H](CC(C)C)NC(=O)c1ccc2c(c1)Nc1ccccc1S2 (some centres not stated) |  |  |  |  | 905 nM | 1700 nM | 2310 nM |  |
| CC(C)C[C@H](NC(=O)[C@H](CO)NC(=O)COc1ccc2c(c1)Nc1ccccc1S2)C(=O)N[C@H]1CCOC1O (some centres not stated) | 1.21 | Active | inactive | inactive | 48.7 nM | 3000 nM |  |  |
| CC(C)C[C@H](NC(=O)[C@H](NC(=O)COc1ccc2c(c1)Nc1ccccc1S2)C(C)C)C(=O)N[C@H]1CCOC1O (some centres not stated) | 1.54 | Active | inactive | inactive | 553 nM | 16000 nM |  |  |
| CC(C)C[C@H](NC(=O)CNC(=O)COc1ccc2c(c1)Nc1ccccc1S2)C(=O)N[C@H]1CCOC1O (some centres not stated) | -0.9 | Active | inactive | inactive | 8 nM | 63000 nM |  |  |
| CC[C@H](NC(=O)COc1ccc2c(c1)Nc1ccccc1S2)C(=O)N[C@@H](CC(C)C)C(=O)N[C@H]1CCOC1O (some centres not stated) | 2.05 | Active | inactive | inactive | 88.6 nM | 800 nM |  |  |
| CC(C)C[C@H](NC(=O)[C@@H](NC(=O)COc1ccc2c(c1)Nc1ccccc1S2)[C@H](C)O)C(=O)N[C@H]1CCOC1O (some centres not stated) | 1.28 | Active | inactive | inactive | 38 nM | 2000 nM |  |  |
| CC(C)C[C@H](NC(=O)[C@H](C)NC(=O)COc1ccc2c(c1)Nc1ccccc1S2)C(=O)N[C@H]1CCOC1O (some centres not stated) | 0.22 | Active | inactive | inactive | 25 nM | 15000 nM |  |  |
| CC(C)C[C@H](NC(=O)COc1ccc2c(c1)Nc1ccccc1S2)C(=O)N[C@@H](CC(C)C)C(=O)N[C@H]1CCOC1O (stereo in doubt; 6d-08) [listing 2 of 2 here] |  |  |  |  | 105 nM | 600 nM |  |  |
| CC(C)C[C@H](NC(=O)[C@@H](NC(=O)COc1ccc2c(c1)Nc1ccccc1S2)C(C)(C)C)C(=O)N[C@H]1CCOC1O (some centres not stated) | 1.95 | Active | inactive | inactive | 354 nM | 4000 nM |  |  |
| CC(C)C[C@H](NC(=O)[C@@H](NC(=O)COc1ccc2c(c1)Nc1ccccc1S2)c1ccccc1)C(=O)N[C@H]1CCOC1O (some centres not stated) | 1.65 | Active | inactive | inactive | 222 nM | 5000 nM |  |  |

Reference: ChEMBL document CHEMBL1146049, “Novel dual inhibitors of calpain and lipid peroxidation with enhanced cellular activity” (Bioorg Med Chem Lett, 2006)
